From publication PMC7092849 (Biochemical and Biophysical Research Communications, 2018) come the findings set out here.

Data set [1] relates to 3T3 cells. The format is cell-based, mouse.
The data set “crystal structure” concerns the molecule itself. Briefly: crystal structure.
Data set [2] deals with 3T3 cells. As to the kind of experiment: Cytotoxicity assay. The format is cell-based, mouse. The note with it: CCK-8, up to 1 mg/ml, Fig. 4D. An outline of the steps:
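Mouse fibroblast BALB 3T3 cells were exposed to a recombinant collagen III tandem-repeat protein or collagen-derived peptides at concentrations up to 1000 μg/ml. Viability was read with CCK-8 following the manufacturer's manual. CC50 was the intended read-out.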

“Also recorded” adds a separate entry of the source. Non-standard residues stand in square brackets, D forms with d. No end group written: not given here. Hyp = O=C(O)[C@@H]1C[C@@H](O)CN1

As to “bovine serum albumin [BSA, reference compound]”, in the data set with 3T3 cells [1], the “cell adhesion activity (relative cell adhesion rate)” value is listed as “no significant adhesion activity”. Same read-out and setting: the result for “C1P: native hCOL3A1 peptide, Gly483-Pro512 (GERGAPGFRGPAGPNGIPGEKGPAGERGAP)” reads “the most potent cell adhesion activity; also recorded: much stronger cell adhesion activity than that of Type I collagen”.

Usually stoichiometry N stands for the number of molecules, sites or subunits per partner or assembly. Consider P[Hyp]GP[Hyp]GP[Hyp]GFRGPAGPNGIPGP[Hyp]GP[Hyp]GP[Hyp]G [host-guest peptide C3Pa, (Pro-Hyp-Gly)3-FRGPAGPNGIPG-(Pro-Hyp-Gly)3], for which, in “crystal structure”, the “stoichiometry N” value was 3.

B1: T16: recombinant 480aa protein, 16 tandem repeats of the triple-helix fragment of hCOL3A1, Gly483-Pro512 (C1P) (protein)
chain: GERGAPGFRGPAGPNGIPGEKGPAGERGAPGERGAPGFRGPAGPNGIPGEKGPAGERGAPGERGAPGFRGPAGPNGIPGEKGPAGERGAPGERGAPGFRGPAGPNGIPGEKGPAGERGAPGERGAPGFRGPAGPNGIPGEKGPAGERGAPGERGAPGFRGPAGPNGIPGEKGPAGERGAPGERGAPGFRGPAGPNGIPGEKGPAGERGAPGERGAPGFRGPAGPNGIPGEKGPAGERGAPGERGAPGFRGPAGPNGIPGEKGPAGERGAPGERGAPGFRGPAGPNGIPGEKGPAGERGAPGERGAPGFRGPAGPNGIPGEKGPAGERGAPGERGAPGFRGPAGPNGIPGEKGPAGERGAPGERGAPGFRGPAGPNGIPGEKGPAGERGAPGERGAPGFRGPAGPNGIPGEKGPAGERGAPGERGAPGFRGPAGPNGIPGEKGPAGERGAPGERGAPGFRGPAGPNGIPGEKGPAGERGAP
modifications: left off: thioredoxin, end not stated, state not stated
Turning to B1, the “cell adhesion activity (relative cell adhesion rate)” value in the data set with 3T3 cells [1] is given as “very strong cell adhesion activity”. Further, the cytotoxicity entry with 3T3 cells [2] is recorded as “No obvious cytotoxicity”.
